Results taken from ChEMBL document CHEMBL5712918, “Targeting methyltransferase PRMT5 retards the carcinogenesis and metastasis of HNSCC via epigenetically inhibiting Twist1 transcription” (Neoplasia, 2020).
The source made the active and inactive calls. No cut-off for these calls is given here.

Columns and labels:
HSC-6 [1] = test: Antitumor activity against human HSC-6 cells xenografted in BALB/c nude mouse model of orthotopic tumor assessed as as reduction in distant metastasis in lung at 30 mg/kg by H and E analysis; assay type: functional, organism-based
[2] = molecular target: Protein arginine N-methyltransferase 5 (Homo sapiens) (UniProt O14744); test: Inhibition of PRMT5 in human SCC-25 cells assessed as increase in E-cadherin protein expression level at 10 uM incubated for 4 days by western blot analysis; assay type: cell-based; settings: time 4.0 day
Method in brief: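 HSC6 or SCC25 cells treated with 10 μM for 4 days. E-cadherin, N-cadherin and Twist1 proteins detected by immunoblot.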

[3] = molecular target: Protein arginine N-methyltransferase 5 (Homo sapiens) (UniProt O14744); test: Inhibition of PRMT5 in human SCC-25 cells assessed as reduction in WDR5 occupancy in Twist1 promoter region at 10 uM incubated for 4 days by Chip-qPCR analysis; assay type: cell-based; settings: time 4.0 day
Method in brief: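 SCC25 cells exposed to inhibitor at 10 μM for 4 days. ChIP used a commercial kit with anti-WDR5 or anti-Set1 (1:50), and binding at the Twist1 promoter was quantified by qPCR. Mean ± SD of three independent experiments, Student's t test.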

[4] = Toxicity in BALB/c nude mouse xenografted with human HSC6 cells assessed as effect on kidney morphology at 15 to 30 mg/kg; assay type: organism-based; settings: in vivo, dose 15-30 mg/kg
Method in brief: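 Subcutaneous xenograft in 4-week-old BALB/c nude mice given 6 × 10^7 HSC6 cells into the back. Groups were control, 15 mg/kg and 30 mg/kg. Body weight was monitored and major organs were examined for toxicity.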

HSC-6 [5] = test: Antimigratory activity against human HSC-6 cells assessed as reduction in cell migration after 48 hrs incubated for 48 hrs by transwell assay; assay type: functional, cell-based
HSC-6 [6] = test: Antiproliferative activity against human HSC-6 cells assessed as reduction in colony formation at 0.5 to 5 uM after 10 to 14 days […]; assay type: functional, cell-based; settings: dose 0.5-5 µM, time 10-14 day
Method in brief: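 Colony formation: cells dispersed to single cells and seeded at 500 cells/well in 6-well plates. Grown 10–14 days until macroscopic clones appeared, then formaldehyde-fixed and crystal violet-stained. Clone formation rate from clones counted by eye.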

HSC-6 [7] = test: Anti-invasive activity against human HSC-6 cells assessed as reduction in cell invasion at 10 uM for 4 days by transwell assay; assay type: functional, cell-based; settings: time 4.0 day
Method in brief: (§1)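 Transwell migration and invasion with 8-μm pore inserts. HSC6 or SCC25 cells, including lines stably overexpressing Flag-Twist1, treated at 10 μM for 4 days. Mean ± SD of three independent experiments, one-way ANOVA.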

[8] = Toxicity in BALB/c nude mouse xenografted with human squamous carcinoma cells assessed as effect on body weight at 30 mg/kg; assay type: organism-based; settings: in vivo
SCC-25 = test: Antimigratory activity against human SCC-25 cells assessed as reduction in cell migration at 10 uM for 4 days by transwell assay; assay type: functional, cell-based; settings: time 4.0 day; method in brief: as §1
HSC-6 [9] = test: Antitumor activity against human HSC-6 cells xenografted in BALB/c nude mouse model of orthotopic tumor assessed as as reduction in distant metastasis in liver at 30 mg/kg by H and E analysis; assay type: functional, organism-based
[10] = Toxicity in BALB/c nude mouse xenografted with human tongue squamous carcinoma cells assessed as effect on liver morphology at 30 mg/kg; assay type: organism-based; settings: in vivo
[11] = molecular target: Protein arginine N-methyltransferase 5 (Homo sapiens) (UniProt O14744); test: Inhibition of PRMT5 in human SCC-25 cells assessed as increase in E-cadherin protein expression level at 10 uM incubated for 4 days by western blot analysis; settings: time 4.0 day

Chain of Protein arginine N-methyltransferase 5 (Homo sapiens) (O14744 whole entry): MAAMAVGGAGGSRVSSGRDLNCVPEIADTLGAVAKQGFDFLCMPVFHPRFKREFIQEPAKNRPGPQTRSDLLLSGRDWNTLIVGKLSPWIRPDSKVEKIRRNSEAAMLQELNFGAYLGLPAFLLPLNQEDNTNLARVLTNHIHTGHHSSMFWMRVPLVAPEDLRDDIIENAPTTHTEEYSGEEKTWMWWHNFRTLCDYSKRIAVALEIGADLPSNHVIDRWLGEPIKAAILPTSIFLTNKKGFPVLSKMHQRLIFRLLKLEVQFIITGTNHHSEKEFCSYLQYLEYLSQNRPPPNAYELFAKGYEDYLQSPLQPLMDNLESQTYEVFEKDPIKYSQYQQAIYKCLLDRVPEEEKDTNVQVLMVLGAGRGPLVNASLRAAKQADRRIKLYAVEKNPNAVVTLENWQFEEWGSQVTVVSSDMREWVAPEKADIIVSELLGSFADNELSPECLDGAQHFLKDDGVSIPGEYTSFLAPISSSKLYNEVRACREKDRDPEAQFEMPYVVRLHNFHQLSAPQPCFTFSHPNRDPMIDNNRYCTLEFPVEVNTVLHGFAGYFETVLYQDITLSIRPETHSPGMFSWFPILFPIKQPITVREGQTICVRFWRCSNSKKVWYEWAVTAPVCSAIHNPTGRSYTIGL

inhibition [2]: Active
inhibition [3]: Active
inhibition [11]: Active
Compound: O=C(NC[C@H](O)CN1CCc2ccccc2C1)c1cc(NC2COC2)ncn1
Activity (HSC-6 [1]): Active
Activity [4]: Non-Toxic
Activity (HSC-6 [5]): Active
Activity (HSC-6 [6]): Active
Activity (HSC-6 [7]): Active
Activity [8]: Non-Toxic
Activity (SCC-25): Active
Activity (HSC-6 [9]): Active
Activity [10]: Non-Toxic
